Read-outs that look alike come from different tables or passages of the source.
Legend:
[1] = target: T1, TGR (DTNB reducing activity) (Schistosoma mansoni, UniProt Q962Y6); assay: TGR inhibition confirmatory assay, DTNB reduction; assay type: biochemical
T1 sequence (Q962Y6 1-598): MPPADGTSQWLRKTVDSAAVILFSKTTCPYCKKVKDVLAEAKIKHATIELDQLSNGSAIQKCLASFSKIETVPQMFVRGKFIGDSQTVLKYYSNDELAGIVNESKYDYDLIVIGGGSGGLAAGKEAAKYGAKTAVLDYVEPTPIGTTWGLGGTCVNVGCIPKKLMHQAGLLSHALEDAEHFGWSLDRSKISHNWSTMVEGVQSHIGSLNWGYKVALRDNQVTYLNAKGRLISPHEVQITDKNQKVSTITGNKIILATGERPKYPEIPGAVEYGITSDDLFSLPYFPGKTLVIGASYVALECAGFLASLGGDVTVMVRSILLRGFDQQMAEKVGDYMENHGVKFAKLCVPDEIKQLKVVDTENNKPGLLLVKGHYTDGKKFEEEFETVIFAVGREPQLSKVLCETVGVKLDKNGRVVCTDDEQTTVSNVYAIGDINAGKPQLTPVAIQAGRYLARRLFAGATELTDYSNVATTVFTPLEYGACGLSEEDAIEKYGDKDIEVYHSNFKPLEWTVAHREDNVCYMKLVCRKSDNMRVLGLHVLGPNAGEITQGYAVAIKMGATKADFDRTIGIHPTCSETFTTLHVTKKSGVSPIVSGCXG

[2] = test system: S. mansoni adult worms; assay: Ex vivo adult worm killing, continuous exposure; set-up: species or system Schistosoma mansoni; settings: for LD50 against S. mansoni adult worms: 5 days incubation, media and compounds replaced daily
[3] = target: T2, TGR (GSSG reducing activity) (Schistosoma mansoni, UniProt Q962Y6); assay: TGR inhibition assay, GSSG reduction; assay type: biochemical; settings: read-out: IC50 (GSSG); GSSG as substrate
T2 sequence (Q962Y6 1-598): T1 sequence (Q962Y6 1-598)
Procedure, shortened: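 Recombinant wild-type S. mansoni TGR (selenoprotein) was expressed in E. coli BL21 (DE3) with a His-SUMO tag. The tag was removed, leaving Gly-Ser-His at the N-terminus. Inhibition was measured as enzymatic GSSG reduction, run in triplicate.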

[4] = test system: S. mansoni adult worms; assay: Brief; set-up: species or system Schistosoma mansoni
[5] = target: T3, hGR (Homo sapiens, UniProt P00390); assay: Inhibition of human glutathione reductase; assay type: biochemical; settings: for Inhibition of hGR: at 2 mM (concentrations as high as 2 mM); for IC50: read-out: hGR IC50; for hGR IC50 fold higher than for TGR: selectivity TGR versus hGR
T3 sequence (P00390 44-522): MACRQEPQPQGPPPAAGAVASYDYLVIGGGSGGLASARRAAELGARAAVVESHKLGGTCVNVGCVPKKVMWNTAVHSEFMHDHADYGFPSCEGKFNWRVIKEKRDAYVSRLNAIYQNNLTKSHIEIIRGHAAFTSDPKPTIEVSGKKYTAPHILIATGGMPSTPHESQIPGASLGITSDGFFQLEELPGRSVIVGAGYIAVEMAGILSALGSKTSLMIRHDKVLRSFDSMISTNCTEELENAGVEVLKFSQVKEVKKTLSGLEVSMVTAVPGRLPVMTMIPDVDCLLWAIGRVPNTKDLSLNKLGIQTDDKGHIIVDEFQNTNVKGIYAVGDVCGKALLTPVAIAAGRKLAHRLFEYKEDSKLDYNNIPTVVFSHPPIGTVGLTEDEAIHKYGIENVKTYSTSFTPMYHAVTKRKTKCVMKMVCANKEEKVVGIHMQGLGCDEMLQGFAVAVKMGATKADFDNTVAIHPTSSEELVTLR

[6] = test system: S. mansoni juvenile worms; assay: Ex vivo juvenile worm killing, continuous exposure; set-up: species or system Schistosoma mansoni
[7] = test system: Schistosoma mansoni TGR; settings: read-out: TGR IC50 qHTS, cited from earlier work
[8] = test system: S. mansoni schistosomula; assay: Schistosomula; set-up: species or system Schistosoma mansoni
[9] = test system: parasites; settings: 5 μM (physiological concentration); cited from earlier work
[10] = target: T4, TGR (Schistosoma mansoni, UniProt Q962Y6); assay: NADPH-dependence and reversibility of TGR inhibition; assay type: biochemical; settings: for Reversibility of TGR inhibition: incubation with NADPH, activity 30 minutes and 3 hours after desalting
T4 sequence (Q962Y6 1-598): T1 sequence (Q962Y6 1-598)

[11] = test system: schistosomes; settings: cited from earlier work
[12] = target: T4, TGR; assay: NADPH oxidase activity of inhibited TGR; assay type: biochemical; settings: for H2O2 production compared with untreated TGR: Amplex Red and horseradish peroxidase; for Decrease of NADPH consumption compared with uninhibited TGR: after treatment and desalting
[13] = target: TGR activities (DTNB and GSSG reduction) in S. mansoni adult worms (Schistosoma mansoni, UniProt Q962Y6); assay: TGR activity in homogenates of treated worms; settings: worms cultured in 50 μM compound, harvested before any worm death
Procedure, shortened: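 Adult S. mansoni from infected Swiss-Webster mice, about 10 worm pairs per 1 mL RPMI with 10% FCS, 10 mM glutamine and penicillin/streptomycin, pre-cultured 24 h. Exposed to 50 μM compound in DMSO, refreshed daily; DMSO controls. Worms collected at set times, washed, homogenized and centrifuged; protein measured. NADPH-dependent DTNB and GSSG reduction assayed in triplicate versus time-matched controls.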

[14] = test system: S. haematobium adult worms; assay: Ex vivo adult worm killing, continuous exposure; settings: 10 μM
[15] = test system: S. japonicum adult worms; assay: Ex vivo adult worm killing, continuous exposure; settings: 12.5 μM, 120 h
[16] = test system: Vero cells
[17] = cited from earlier work
[18] = target: T4, TGR; assay: TGR dimer/monomer analysis by native PAGE; settings: native PAGE after reaction with compound
[19] = test system: Schistosoma mansoni; settings: overnight exposure; cited from earlier work
[20] = read-out: IC50 (DTNB), DTNB as substrate
[21] = read-out: TGR IC50 Confirm, confirmatory assay
[22] = 20 μM, then 5 days in media without compound
[23] = PubChem BioAssay, ref AID485364
[24] = 50 μM, then 5 days in media without compound
[25] = 100 μM, then 5 days in media without compound

| Structure (SMILES) | IC50 [1, 20] [nM] | IC50 [1, 21] [nM] | LD50 against S. mansoni adult worms [2] [µM] | IC50 [3] [nM] | S. mansoni adult worm killing after 1 hr exposure [4, 22] | Inhibition of hGR [5] | IC50 [7, 23] [nM] | Sm Somula, dead ([8]; 10 μM, 24 h) | also measured |
| --- | --- | --- | --- | --- | --- | --- | --- | --- | --- |
| CCN(c1ccccc1)S(=O)(=O)c1ccc(NC(=O)c2nc(S(C)(=O)=O)ncc2Cl)cc1 [Compound 2] | 210 ± 20 | 210 | 9.07 | 230 ± 30 | 40% | did not inhibit | 398 | 10 μM 24 h 100% d^‡ | Sm juvenile, dead ([6]; 10 μM, 24 h): 10 μM 24 h 100% d^‡ |
| CC(=O)OC[C@H]1O[C@@H]([S-])[C@H](OC(C)=O)[C@@H](OC(C)=O)[C@@H]1OC(C)=O.CCP(CC)CC.[Au+] [auranofin] | – | – | – | – | – | – | – | – | Killing of parasites in culture [9]: kill parasites rapidly; TGR inhibition in the absence of NADPH ([10]; compounds at 20 times the IC50, TGR 50 nM, incubation without NADPH, desalting): found to inhibit TGR; Reversibility of TGR inhibition [10]: irreversible inhibitors of TGR; Cure of infected mice [11]: partially cure infected mice; H2O2 production compared with untreated TGR [12]: same low amounts of H2O2 as untreated TGR; Decrease of NADPH consumption compared with uninhibited TGR [12]: about 50% |
| CCOC(=O)C(C(=O)OCC)c1cc(Br)c2noc3c2c1C(=O)c1ccccc1-3 [Compound 6] | 140 ± 10 | 140 | – | 150 ± 20 | – | 25% | 631 | – | S. mansoni adult worm killing after 1 hr exposure ([4]; all concentrations tested (10, 20, 50, 100 μM)): no worm killing; Inhibition of TGR activity (DTNB and GSSG reduction) in worm homogenates [13]: ~ 60% |
| O=c1c(Cl)c(-n2cc(CO)nn2)cnn1-c1ccccc1 [Compound 3] | 2840 ± 80 | 2840 | 4.9 | 2490 ± 110 | about 10% | 19% | – | 10 μM 24 h 100% d^‡ | Adult worms Sm, dead ([2]; 10 μM, 72 h): 10 μM 72 h 100% d^‡; S. mansoni adult worm killing after 1 hr exposure [4, 24]: 80%; Sm juvenile, dead ([6]; 10 μM, 48 h): 10 μM 48 h 100% d^‡; IC50 ([7]; ref Li et al. 2015 [18]): 6300 nM; Adult worms Sh, dead ([14]; 96 h): 10 μM 96 h 100% d^‡ |
| Oc1ccc(CNc2cccc(C(F)(F)F)c2)c2cccnc12 [Compound 7] | 90 ± 20 | 90 | 18.2 | 130 ± 30 | 10% | did not inhibit | 316 | – | Adult worms Sm, dead ([2]; 12.5 μM, 120 h): 12.5 μM 120 h 43% d^‡; S. mansoni adult worm killing after 1 hr exposure [4, 25]: 80%; Adult worms Sj, dead [15]: 12.5 μM 120 h no killing; Cytotoxicity against mammalian cells compared with schistosome worms [16]: notable exception; Sm juvenile, dead ([6]; 12.5 μM, 120 h): 12.5 μM 120 h 8% d^‡; H2O2 production compared with untreated TGR [12]: less H2O2 than untreated TGR; Induction of NADPH oxidase activity in TGR (NADPH consumption, superoxide production) ([12]; TGR 500 nM, NADPH 100 μM, 30 min, 20 μM for 1, 2, 5-8, 50 μM for 3 and 4, desalted): lowest NADPH oxidase activity; Decrease of NADPH consumption compared with uninhibited TGR [12]: about 50%; Sm Somula, dead ([8]; 12.5 μM, 120 h): 12.5 μM 120 h 61% d^‡ |
| COC(=O)CS(=O)(=O)c1nnc(C(Cc2ccccc2)NC(=O)OC(C)(C)C)o1 (stereo not shown) [Compound 1] | 330 ± 70 | 330 | 8.41 | 390 ± 70 | 60% | did not inhibit | – | 10 μM 24 h 99% d^‡ | Sm juvenile, dead ([6]; 10 μM, 120 h): 10 μM 120 h 39% d^‡; Adult worms Sh, dead ([14]; 144 h): 10 μM 144 h 67% d^‡ |
| COc1ccc(C(Nc2cc(C)ccn2)c2ccc3ccc(C)nc3c2O)cc1 (stereo not shown) [Compound 8] | 130 ± 40 | 130 | 12.4 | 330 ± 50 | 10% | did not inhibit | 398 | – | Adult worms Sm, dead ([2]; 12.5 μM, 120 h): 12.5 μM 120 h 53% d^‡; Reversibility of TGR inhibition [10]: reversible inhibition; S. mansoni adult worm killing after 1 hr exposure [4, 25]: 30%; Adult worms Sj, dead [15]: 12.5 μM 120 h 56% d^‡; Sm juvenile, dead ([6]; 10 μM, 120 h): 10 μM 120 h 24% d^‡; H2O2 production compared with untreated TGR [12]: same low amounts of H2O2 as untreated TGR; Sm Somula, dead ([8]; 10 μM, 120 h): 10 μM 120 h 20% d^‡ |
| COc1ccc([N+](=O)[O-])c(S(=O)(=O)c2ccc(Cl)cc2)n1 [Compound 5, TRi-1] | 60 ± 10 | 60 | 10.1 | 50 ± 10 | about 10% | – | 100 | 10 μM 24 h 100% d^‡ | S. mansoni adult worm killing after 1 hr exposure [4, 24]: 60%; IC50 [5]: 104000 nM; hGR IC50 fold higher than for TGR [5]: 1700 fold; Sm juvenile, dead ([6]; 10 μM, 120 h): 10 μM 120 h 57% d^‡; Tolerability in animal models ([17]; in vivo): well tolerated |
| Cc1c(-c2cnccn2)ssc1=S [oltipraz, reference compound] | – | – | 2 | – | – | – | – | – | – |
| O=[N+]([O-])c1ccc2c(c1)S(=O)(=O)C=C2 [Compound 4, Stattic] | 2010 ± 140 | 2010 | 7.08 | 2200 ± 200 | about 10% | – | – | 10 μM 24 h 100% d^‡ | Adult worms Sm, dead ([2]; 10 μM, 144 h): 10 μM 144 h 76% d^‡; S. mansoni adult worm killing after 1 hr exposure [4, 24]: 100%; IC50 [5]: 30700 nM; hGR IC50 fold higher than for TGR [5]: 15 fold; Monomer formation of TGR [18]: No evidence for monomer formation; Sm juvenile, dead ([6]; 10 μM, 72 h): 10 μM 72 h 100% d^‡; Tolerability in animal models ([17]; animal models of different diseases): well tolerated; IC50 ([7]; ref Li et al. 2015 [18]): 5440 nM |
| O=C(C1CCCCC1)N1CC(=O)N2CCc3ccccc3C2C1 (stereo not shown) [praziquantel, reference compound] | – | – | 0.5 | – | – | – | – | – | LD50 of praziquantel [19]: 40 µM; S. mansoni adult worm killing after 1 hr exposure [4, 25]: 20% |

From publication PMC7072008 (ACS infectious diseases, 2020)
